In ChEMBL document CHEMBL1151715, “Novel D-xylose derivatives stimulate muscle glucose uptake by activating AMP-activated protein kinase alpha” (J Med Chem, 2008):
The source made the active and inactive calls.

Tests used:
[1] = test system: L6; assay: Effect on [3H]2-deoxy-D-glucose uptake in rat L6 cells at 5 uM relative to control; assay type: functional, cell-based; conditions: TDE = time-dependent effect
Method in brief: (§1)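 L6 myotubes were held in αMEM with 2% FCS and 23.0 mM D-glucose for 24 h. They were then treated with increasing concentrations in medium with 10% FCS and 23.0 mM D-glucose for 7 or 18 h; vehicle controls ran 18 h. After washing, uptake was measured with 0.1 mM dGlc plus 1.3 µCi/mL [3H]dGlc in PBS pH 7.4 for 5 min at room temperature. Ice-cold PBS stop, SDS lysis, scintillation counting; basal rate set to 100%.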

[2] = test system: L6; assay: Effect on [3H]2-deoxy-D-glucose uptake in rat L6 cells at 200 uM relative to control; assay type: functional; method in brief: as §1
[3] = test system: L6; assay: Increase in GLUT1myc abundance in rat L6 cell membrane at 50 uM after 7 hrs; assay type: functional, cell-based
Method in brief: (§2)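 Myc-tagged GLUT1 or GLUT4 L6 myotubes were preconditioned at 5.5 or 23.0 mM glucose for 24 h, then treated in 10% FCS medium for 7 h (18 h for the 5 µM agent). Insulin was 200 nM for 30 min. Intact cells were labeled with rabbit anti-myc (1:200), fixed in 3% formaldehyde, and given HRP anti-rabbit IgG (1:2000). OPD colour was read at 492 nm.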

[4] = test system: Serum; assay: Free concentration in fetal calf serum at 5 uM; conditions: cattle
[5] = test system: L6; assay: Effect on [3H]2-deoxy-D-glucose uptake in rat L6 cells at 50 uM relative to control; assay type: functional, cell-based; conditions: TDE = time-dependent effect; method in brief: as §1
[6] = Cytotoxicity against rat L6 cells by MTT assay; assay type: cell-based
Method in brief: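 MTT assay on L6 myotubes after the treatment incubations: MTT at 2 mg/mL in αMEM for 30 min at 37 °C, formazan dissolved in DMSO, absorbance read at 570 nm.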

[7] = Effect on [3H]2-deoxy-D-glucose uptake in human skeletal muscle cells at 5 uM relative to control; assay type: functional
[8] = test system: L6; assay: Increase in GLUT1myc abundance in rat L6 cell membrane at 150 uM after 7 hrs; assay type: functional, cell-based; method in brief: as §2
[9] = test system: L6; assay: Increase in GLUT1myc abundance in rat L6 cell membrane at 5 uM after 18 hrs
[10] = species: Homo sapiens; assay: Activation of 5-AMP-induced AMPKalpha in human skeletal muscle cells assessed as […] phosphorylation at 5 uM relative to control
Method in brief: (§3)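 Primary human skeletal myoblasts from the rectus abdominis of a donor were differentiated into myotubes and treated in medium with 10% (v/v) FCS, 23.0 mM D-glucose and agent, with vehicle controls. Whole-cell lysates were Western blotted for total AMPKα and […]-AMPKα, with ECL detection and densitometry.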

[11] = test system: L6; assay: Effect on [3H]2-deoxy-D-glucose uptake in rat L6 cells at 150 uM relative to control; assay type: functional, cell-based; conditions: TDE = time-dependent effect; method in brief: as §1
[12] = test system: L6; assay: Activation of 5-AMP-induced AMPKalpha in rat L6 cells assessed as […] phosphorylation at 5 uM relative to control; assay type: cell-based
Method in brief: (§4)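 L6 myotubes preconditioned 24 h in αMEM with 2% FCS and 23.0 mM D-glucose, then given fresh medium with 10% (v/v) FCS, 23.0 mM D-glucose and test agent; controls received vehicle. Whole-cell lysates (Tris pH 7.5 with phosphatase and protease inhibitors) were blotted for AMPKα and […]-AMPKα, detected by ECL, and bands quantified by densitometry.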

[13] = test system: L6; assay: Inhibition of [3H]2-deoxy-D-glucose uptake in rat L6 cells at 5 uM in presence of 100 nM wortmannin; assay type: functional, cell-based
Method in brief: (§5)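 L6 myotubes at 23 mM D-glucose received 100 nM wortmannin 30 min before the agents. Treatment ran in 10% FCS medium for 7 h (18 h for the 5 µM agent). A 5-min [3H]dGlc uptake (0.1 mM dGlc, 1.3 µCi/mL) in PBS at room temperature followed, with the vehicle basal rate set to 100%.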

[14] = test system: L6; assay: Activation of 5-AMP-induced AMPKalpha in rat L6 cells assessed as reduction in hexose transport at 5 uM relative to control in presence of compound C; parameters: scale not given: the % may be the effect or the level left
[15] = test system: L6; assay: Increase in GLUT1myc abundance in rat L6 cell membrane at 5 µM after 18 hrs; assay type: functional, cell-based; method in brief: as §2
[16] = test system: L6; assay: Increase in GLUT4myc abundance in rat L6 cell membrane at 5 µM after 18 hrs; assay type: functional, cell-based; method in brief: as §2
[17] = test system: L6; assay: Effect on [3H]2-deoxy-D-glucose uptake in rat L6 cells at 250 uM relative to control; assay type: functional; method in brief: as §1
[18] = test system: L6; assay: Effect on [3H]2-deoxy-D-glucose uptake in rat L6 cells at 400 uM relative to control; assay type: functional; method in brief: as §1
[19] = test system: L6; assay: Effect on [3H]2-deoxy-D-glucose uptake in rat L6 cells at 500 uM relative to control; assay type: functional; method in brief: as §1
[20] = Effect on [3H]2-deoxy-D-glucose uptake in human skeletal muscle cells at 150 uM relative to control; assay type: functional
[21] = test system: L6; assay: Activation of 5-AMP-induced AMPKalpha in rat L6 cells assessed as […] phosphorylation at 150 uM relative to control in presence of compound C; assay type: cell-based
[22] = test system: L6; assay: Activation of 5-AMP-induced AMPKalpha in rat L6 cells assessed as […] phosphorylation at 150 uM relative to control; assay type: cell-based; method in brief: as §4
[23] = test system: Serum; assay: Protein binding in fetal calf serum at 5 uM; assay type: ADME, cell-free, Bos taurus; conditions: cattle
Method in brief: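 αMEM with 10% FCS was spiked at 4.6–23.0 µM and held 60 min at 37 °C for total concentration. Samples were ultrafiltered through a 10 kDa cutoff (4400g, 60 min), and the filtrate was hexane-extracted and analysed by LC-MS (SIR m/z 432) for free concentration.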

[24] = species: Homo sapiens; assay: Activation of 5-AMP-induced AMPKalpha in human skeletal muscle cells assessed as […] phosphorylation at 150 uM relative to control; method in brief: as §3
[25] = test system: L6; assay: Inhibition of [3H]2-deoxy-D-glucose uptake in rat L6 cells at 150 uM in presence of 100 nM wortmannin; assay type: functional, cell-based; method in brief: as §5
[26] = test system: L6; assay: Increase in GLUT1myc abundance in rat L6 cell membrane at 20 mM after 7 hrs; assay type: functional, cell-based; conditions: 150 uM, in the assay text read “at 150 uM” for “at 20 mM”; method in brief: as §2
[27] = test system: L6; assay: Increase in GLUT4myc abundance in rat L6 cell membrane at 150 uM after 7 hrs; assay type: functional, cell-based; method in brief: as §2
[28] = test system: L6; assay: Effect on [3H]2-deoxy-D-glucose uptake in rat L6 cells at 1 mM relative to control; assay type: functional; method in brief: as §1

## CCSC(SCC)[C@@H]1O[C@H](c2ccccc2)O[C@@H]2CO[C@H](c3ccccc3)O[C@@H]21
[1]
  Activity: tde
[2]
  fold change (FC): 1.06
[3]
  Activity: inactive
[4]
  free concentration: 100 nM
[5]
  Activity: tde
[6]
  MCC: 50 mM
[7]
  fold change (FC): 1.59
[8]
  Activity: inactive
[9]
  Activity: inactive
[10]
  Activity: Active
[11]
  Activity: tde
[12]
  fold change (FC): 4.89
[13]
  Activity: Active
[14]
  Activity: 48.8%
[15]
  Activity: inactive
[16]
  Activity: Active

## CCO[C@H]1[C@@H](CO)O[C@@H](c2ccccc2)O[C@H]1C(SCC)SCC
[6]
  MCC: 0.6 mM
[17]
  fold change (FC): 1.01

## O[C@@H]1[C@@H](O)[C@H](ON2CCCCC2)OC[C@H]1O
[6]
  MCC: 1 mM
[18]
  fold change (FC): 0.94

## CCS[C@@H]1OC[C@@H](O)[C@H](O)[C@H]1O
[19]
  fold change (FC): 0.93
[6]
  MCC: 1 mM

## CCSC(SCC)[C@@H]1O[C@H](c2ccccc2)O[C@H](CO)[C@@H]1O
[1]
  Activity: tde
[20]
  fold change (FC): 1.49
[3]
  Activity: inactive
[5]
  Activity: tde
[21]
  Activity: 60%
[22]
  fold change (FC): 5.25
[23]
  Activity: 98%
[8]
  Activity: inactive
[24]
  Activity: Active
[25]
  Activity: Active
[26]
  Activity: inactive
[27]
  Activity: Active
[11]
  Activity: tde
[15]
  Activity: inactive

## O[C@@H]1[C@@H](O)[C@@H](OC2=CC=CCO2)OC[C@H]1O
[6]
  MCC: 5 mM
[28]
  fold change (FC): 0.99
